Experimental data: ChEMBL document CHEMBL4706565, “Anti-glioma effects of 2-aminothiophene-3-carboxamide derivatives, ANO1 channel blockers” (Eur J Med Chem, 2020)
Calls of active or inactive are those of the source. No cut-off for these calls is given here.

Columns and labels:
[1] = target: T1, Anoctamin-1 (Mus musculus) (UniProt Q8BHY3); assay: (§1) Inhibition of GFP-fused mouse ANO1 channel expressed in HEK293A cells assessed as inhibition of ATP-induced channel current amplitude at membrane potential of +80 mV by patch clamp electrophysiology assay; format: cell-based; settings: HEK293-A
T1 sequence (whole entry): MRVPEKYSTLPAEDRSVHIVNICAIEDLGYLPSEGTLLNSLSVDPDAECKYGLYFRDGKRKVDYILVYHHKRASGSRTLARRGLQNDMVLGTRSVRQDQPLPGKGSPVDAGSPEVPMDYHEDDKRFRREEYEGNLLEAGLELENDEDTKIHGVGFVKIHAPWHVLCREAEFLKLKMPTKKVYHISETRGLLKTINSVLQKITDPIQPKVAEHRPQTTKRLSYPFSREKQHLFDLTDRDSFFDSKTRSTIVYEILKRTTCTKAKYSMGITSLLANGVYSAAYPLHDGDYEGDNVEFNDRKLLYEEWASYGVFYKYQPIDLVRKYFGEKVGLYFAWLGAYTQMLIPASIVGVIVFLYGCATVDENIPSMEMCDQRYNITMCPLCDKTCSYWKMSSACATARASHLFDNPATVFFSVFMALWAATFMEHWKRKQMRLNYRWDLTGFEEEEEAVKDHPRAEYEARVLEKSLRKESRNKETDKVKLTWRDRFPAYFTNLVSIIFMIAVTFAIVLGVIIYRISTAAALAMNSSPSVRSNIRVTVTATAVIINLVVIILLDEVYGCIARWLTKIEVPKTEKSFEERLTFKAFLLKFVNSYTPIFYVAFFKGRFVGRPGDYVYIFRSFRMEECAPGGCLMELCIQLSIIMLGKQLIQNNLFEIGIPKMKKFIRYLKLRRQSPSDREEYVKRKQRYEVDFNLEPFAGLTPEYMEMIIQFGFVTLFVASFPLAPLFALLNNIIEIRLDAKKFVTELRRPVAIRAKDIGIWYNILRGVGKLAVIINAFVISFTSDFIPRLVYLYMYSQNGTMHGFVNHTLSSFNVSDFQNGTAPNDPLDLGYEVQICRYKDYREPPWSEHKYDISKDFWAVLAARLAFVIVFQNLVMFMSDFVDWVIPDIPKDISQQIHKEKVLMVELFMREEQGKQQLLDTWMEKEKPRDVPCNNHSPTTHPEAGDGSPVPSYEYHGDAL
In short: (§2)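 Whole-cell recording at room temperature in HEK293A cells transfected with GFP-mANO1, GFP-mANO2 or GFP-mTTYH1. 1 s ramps from +80 to -80 mV, holding potential -10 mV. For ANO1/ANO2: pipette CsCl 146 mM with Ca-EGTA-NMDG, pH 7.3; bath NaCl-based, pH 7.3. For TTYH1: Tris-aspartate pipette (pH 7.2) and Tris-HCl bath (pH 7.4), with […] and BaCl2 added to block K+ channels, and hypotonic (220 mOsm/kg) bath. Washout recordings assessed reversibility.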

Anoctamin-1 = target: T2, Anoctamin-1 (Mus musculus, UniProt Q8BHY3); assay: as §1; format: cell-based, HEK293-A; in short: as §2
T2 sequence (Q8BHY3 whole entry): T1 sequence (whole entry)

U-251 [2] = assay: Inhibition of anchorage-independent colony formation in human U251 cells at 10 uM incubated for 14 days by crystal violet staining based soft agar colony formation assay; format: functional, cell-based; settings: time 14.0 day
In short: (§3)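 Soft agar assay: 2.0×10^3 U251 cells in complete medium with 0.3% agar over a 0.6% bottom agar layer. Treated with compounds at 1-100 μM for 14 days, 37 °C, 5% CO2. Colonies stained with crystal violet for 24 h, whole wells photographed and colonies counted against DMSO control; n = 3.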

U-87 MG = assay: Antiproliferative activity against human U87MG cells overexpressing ANO1 assessed as reduction in cell viability measured after 72 hrs by Celltiter-glo assay; format: functional, U-87MG ATCC
In short: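 5.0×10^3 cells/well seeded, overnight, then compounds added as 1:4 serial dilutions in DMSO; viability read after 72 h with CellTiter-Glo luminescence. GI50 from fitted dose-response curves; triplicate wells, SD from three independent experiments. DMEM for U251 and U138, MEM for U87MG, both with 10% FBS and pen/strep, 37 °C, 5% CO2.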

U-251 [3] = assay: Inhibition of anchorage-independent colony formation in human U251 cells incubated for 14 days by crystal violet staining based soft agar colony formation assay; format: functional, cell-based; settings: dose 30-100 µM, time 14.0 day; in short: as §3
Anoctamin-2 = target: T3, Anoctamin-2 (Mus musculus, UniProt Q8CFW1); assay: Inhibition of GFP-fused mouse ANO2 channel expressed in HEK293A cells assessed as inhibition of channel current amplitude at membrane potential of +80 mV by patch clamp electrophysiology assay; format: cell-based, HEK293-A; in short: as §2
T3 sequence (Q8CFW1 whole entry): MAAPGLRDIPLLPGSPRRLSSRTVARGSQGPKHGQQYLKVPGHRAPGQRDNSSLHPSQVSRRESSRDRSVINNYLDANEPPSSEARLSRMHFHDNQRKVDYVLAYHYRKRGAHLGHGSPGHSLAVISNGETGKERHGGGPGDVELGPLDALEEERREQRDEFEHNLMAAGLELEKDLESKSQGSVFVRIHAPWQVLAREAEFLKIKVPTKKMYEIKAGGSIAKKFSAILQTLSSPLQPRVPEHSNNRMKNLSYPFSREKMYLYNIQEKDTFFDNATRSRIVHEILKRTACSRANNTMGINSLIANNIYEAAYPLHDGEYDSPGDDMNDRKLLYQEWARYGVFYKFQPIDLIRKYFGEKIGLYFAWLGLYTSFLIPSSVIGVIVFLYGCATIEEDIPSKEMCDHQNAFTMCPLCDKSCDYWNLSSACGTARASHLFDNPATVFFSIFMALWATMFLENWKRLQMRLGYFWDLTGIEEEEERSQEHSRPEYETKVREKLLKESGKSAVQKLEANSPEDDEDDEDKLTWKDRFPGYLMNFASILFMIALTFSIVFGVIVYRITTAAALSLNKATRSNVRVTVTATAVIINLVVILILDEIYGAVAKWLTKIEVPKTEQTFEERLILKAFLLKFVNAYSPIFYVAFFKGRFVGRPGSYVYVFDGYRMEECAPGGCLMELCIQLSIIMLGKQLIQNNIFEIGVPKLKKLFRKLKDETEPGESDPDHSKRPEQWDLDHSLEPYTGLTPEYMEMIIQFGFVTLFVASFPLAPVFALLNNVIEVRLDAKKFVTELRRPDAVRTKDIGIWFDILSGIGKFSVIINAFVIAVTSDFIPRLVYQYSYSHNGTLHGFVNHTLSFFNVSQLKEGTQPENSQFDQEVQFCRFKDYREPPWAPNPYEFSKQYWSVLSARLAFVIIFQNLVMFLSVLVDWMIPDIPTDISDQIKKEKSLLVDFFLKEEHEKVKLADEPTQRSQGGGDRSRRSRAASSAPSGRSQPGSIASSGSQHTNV

Row | inhibition [1] | IC50 (Anoctamin-1) | GI50 (U-87 MG) | IC50 (Anoctamin-2) | Compound | inhibition (U-251 [2]) | inhibition (U-251 [3])
1 | Dose-dependent effect | 2.56 µM | 31.5 µM | 15.4 µM | CC(C)(C)C(=O)Nc1sc2c(c1C(N)=O)CCC(C(C)(C)C)C2 (configuration not stated) | inactive | Dose-dependent effect
2 | Dose-dependent effect | 1.75 µM | 23.8 µM | 7.43 µM | NC(=O)c1c(NC(=S)NC(=O)c2ccc(Cl)cc2)sc2c1CCC2 | inactive | Dose-dependent effect
